The results in this text go back to ChEMBL document CHEMBL1152649, “Synthesis, cytotoxicity and human telomerase inhibition activities of a series of 1,2-heteroannelated anthraquinones and anthra[1,2-d]imidazole-6,11-dione homologues” (2009).

A short description of experiment [1]: Cytotoxicity against human H1299 cells at 10 uM after 48 hrs by MTT assay. The note with it: NCI-H1299, 48 h. It is filed as functional. In outline:
(§1)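 H1299 non-small cell lung cancer cells were grown in RPMI 1640 with 10% FBS, penicillin and streptomycin at 37 °C under 5% CO2. About 2 × 10³ cells per well were seeded and left 24 h. Compounds were dissolved fresh in DMSO, diluted into complete medium and applied for 48 h. MTT was then added for 4 h at 37 °C, followed by lysis buffer (20% SDS, 50% DMF) for 16 h, and absorbance was read at 550 nm.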
In general terms: Tetrazolium assays rely on reduction of a dye to a coloured formazan, in cell work by metabolically active cells.

Experiment [2] has as its target Telomerase reverse transcriptase (Homo sapiens) (UniProt O14746). Briefly: Inhibition of TERT in human H1299 cells assessed as residual transcriptional activity at 1 uM after 24 hrs by SEAP reporter gene assay; values are per cent of control.
Experiment [3] has the same target. As to the kind of experiment: Inhibition of TERT in human H1299 cells assessed as residual transcriptional activity at 10 uM after 24 hrs by SEAP reporter gene assay; values are per cent of control. For orientation: A reporter such as luciferase makes a cellular process visible.
Experiment [4] can be described thus: Cytotoxicity against human H1299 cells at 100 uM after 48 hrs by MTT assay. Format: functional. The conditions noted are these: NCI-H1299, 48 h. In outline:
as §1

A short description of experiment [5]: Cytotoxicity against human H1299 cells at 1 uM after 48 hrs by MTT assay. It is filed as functional. The conditions noted are these: NCI-H1299, 48 h. In outline: as §1
Experiment [6] deals with Telomerase reverse transcriptase (Homo sapiens) (UniProt O14746). Briefly: Inhibition of TERT in human H1299 cells assessed as residual transcriptional activity at 100 uM after 24 hrs by SEAP reporter gene assay; values are per cent of control.
Chain of Telomerase reverse transcriptase (Homo sapiens) (O14746 whole entry): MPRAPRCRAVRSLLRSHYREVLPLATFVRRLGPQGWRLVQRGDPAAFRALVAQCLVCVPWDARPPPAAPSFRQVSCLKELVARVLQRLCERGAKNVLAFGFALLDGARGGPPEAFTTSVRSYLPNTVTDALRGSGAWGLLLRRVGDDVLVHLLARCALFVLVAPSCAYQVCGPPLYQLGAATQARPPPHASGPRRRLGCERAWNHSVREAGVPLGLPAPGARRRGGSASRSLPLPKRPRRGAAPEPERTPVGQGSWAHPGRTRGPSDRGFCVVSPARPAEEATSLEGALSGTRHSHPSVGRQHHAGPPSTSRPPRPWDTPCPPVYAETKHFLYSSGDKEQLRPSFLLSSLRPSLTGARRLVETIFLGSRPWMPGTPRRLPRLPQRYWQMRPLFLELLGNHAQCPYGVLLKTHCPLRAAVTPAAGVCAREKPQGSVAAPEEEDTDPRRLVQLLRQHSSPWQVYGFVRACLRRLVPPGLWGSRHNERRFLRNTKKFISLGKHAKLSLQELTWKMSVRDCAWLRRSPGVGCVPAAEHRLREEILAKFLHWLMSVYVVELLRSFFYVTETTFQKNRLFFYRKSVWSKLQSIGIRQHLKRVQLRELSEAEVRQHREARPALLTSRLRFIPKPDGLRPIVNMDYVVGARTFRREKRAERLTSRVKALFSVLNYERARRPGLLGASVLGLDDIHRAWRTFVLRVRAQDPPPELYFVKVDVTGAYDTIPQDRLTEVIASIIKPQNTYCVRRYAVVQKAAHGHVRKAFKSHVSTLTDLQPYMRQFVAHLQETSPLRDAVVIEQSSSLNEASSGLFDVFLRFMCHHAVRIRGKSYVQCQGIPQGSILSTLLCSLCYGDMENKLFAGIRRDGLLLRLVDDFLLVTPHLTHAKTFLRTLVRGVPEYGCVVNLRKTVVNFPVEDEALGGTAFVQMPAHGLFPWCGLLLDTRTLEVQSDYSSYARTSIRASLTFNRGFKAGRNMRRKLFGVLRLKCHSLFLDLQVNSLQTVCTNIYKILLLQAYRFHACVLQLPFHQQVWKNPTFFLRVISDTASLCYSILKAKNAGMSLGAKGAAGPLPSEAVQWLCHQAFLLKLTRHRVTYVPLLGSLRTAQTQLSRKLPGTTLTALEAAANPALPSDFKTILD
For experiment [7] the target is unchanged. Briefly: Inhibition of telomerase in human H1299 cells up to 100 uM by TRAP assay. Format: cell-based. In outline: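 PCR-based telomeric repeat amplification protocol (TRAP). The telomerase source was total lysate of H1299 lung cancer cells, with protein measured against BSA standards. Controls were extract without inhibitor and RNase A-treated extract.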

The viability is a read-out of living cells in per cent, often relative to untreated cells. One may read the residual activity as the signal under treatment as a percentage of the control signal.

Active and inactive are the calls of the source. No cut-off for these calls is given here.

Consider `CC(C)c1nc2ccc3c(c2[nH]1)C(=O)c1ccccc1C3=O`, for which the viability at 10 µM in experiment [1] turned out to be 73%. Also, the residual activity is 83% in experiment [2], 76% in experiment [3] and 13% in experiment [6]. For the same compound, the viability at 100 µM in experiment [4] came to 34%. Moreover, in experiment [5], the viability at 1 µM was 95%. For the same compound, the inhibition result in experiment [7] was “inactive”.
For `Cc1nc2ccc3c(c2nc1C)C(=O)c1ccccc1C3=O`, the viability at 10 µM in experiment [1] came to 69%. Besides, the residual activity in experiment [2] was determined as 95%; in experiment [3], 88%; in experiment [6], 26%. In addition, the viability at 100 µM in experiment [4] came out at 25%. The viability at 1 µM in experiment [5] worked out at 78%. Further, the inhibition result in experiment [7] was “inactive”.
In the case of `O=C1c2ccccc2C(=O)c2c1ccc1nc(-c3ccc([N+](=O)[O-])cc3)[nH]c21`, the viability at 10 µM in experiment [1] is 52%. In addition, the residual activity in experiment [2] was determined as 85%; in experiment [3], 62%; in experiment [6], 6%. Further, in experiment [4], the viability at 100 µM was found to be 33%. Also, the viability at 1 µM in experiment [5] stood at 84%. Besides, in experiment [7], the inhibition result was “inactive”.
With `CC/C=C/c1nc2ccc3c(c2[nH]1)C(=O)c1ccccc1C3=O`, the viability at 10 µM in experiment [1] stood at 48%. In addition, the residual activity in experiment [2] is 63%; in experiment [3], 34%; in experiment [6], 13%. Moreover, in experiment [4], the viability at 100 µM amounted to 14%. Moreover, in experiment [5], the viability at 1 µM is 69%. Further, the inhibition result in experiment [7] is “inactive”.
`CCCCCCCc1nc2ccc3c(c2[nH]1)C(=O)c1ccccc1C3=O`: in experiment [1], the viability at 10 µM amounted to 69%. Further, the residual activity was 89% in experiment [2], 88% in experiment [3] and 32% in experiment [6]. Also, the viability at 100 µM in experiment [4] is 40%. The viability at 1 µM in experiment [5] came out at 85%. In experiment [7], the inhibition result was “inactive”.
For the compound `CC(C)(C)c1nc2ccc3c(c2[nH]1)C(=O)c1ccccc1C3=O`, the viability at 10 µM in experiment [1] was 81%. Also, the figures for the residual activity in experiment [2], in experiment [3] and in experiment [6] were 88%, 87% and 29%, respectively. In experiment [4], the viability at 100 µM was determined as 56%. In addition, the viability at 1 µM in experiment [5] came to 83%. For the same compound, the inhibition entry in experiment [7] was “inactive”.
For the compound `CCC(C)c1nc2ccc3c(c2[nH]1)C(=O)c1ccccc1C3=O` (stereo unspecified), the viability at 10 µM in experiment [1] was 83%. Also, the figures for the residual activity in experiment [2], in experiment [3] and in experiment [6] were 67%, 58% and 11%, respectively. The viability at 100 µM in experiment [4] turned out to be 43%. Besides, the viability at 1 µM in experiment [5] came to 77%. Besides, the inhibition entry in experiment [7] is “inactive”.
As for `CC1(c2ccccc2)Nc2ccc3c(c2N1)C(=O)c1ccccc1C3=O` (stereo unspecified), the viability at 10 µM in experiment [1] came to 99%. Also, the figures for the residual activity in experiment [2], in experiment [3] and in experiment [6] were 99%, 97% and 29%, respectively. For the same compound, in experiment [4], the viability at 100 µM came to 29%. Moreover, the viability at 1 µM in experiment [5] was found to be 99%. Moreover, in experiment [7], the inhibition result was “inactive”.
As to `Cc1nc2ccc3c(c2[nH]1)C(=O)c1ccccc1C3=O`, the viability at 10 µM in experiment [1] is 44%. Besides, the residual activity turned out to be 101% in experiment [2], 82% in experiment [3] and 19% in experiment [6]. Further, the viability at 100 µM in experiment [4] was 33%. In addition, the viability at 1 µM in experiment [5] is 64%. The inhibition result in experiment [7] was “inactive”.
In the case of `O=C1c2ccccc2C(=O)c2c1ccc1[nH]c(=S)[nH]c21`, the viability at 10 µM in experiment [1] was determined as 99%. Moreover, the residual activity was 97% in experiment [2], 100% in experiment [3] and 31% in experiment [6]. The viability at 100 µM in experiment [4] was 54%. In experiment [5], the viability at 1 µM came to 101%. In addition, the inhibition entry in experiment [7] was “inactive”.
Consider `O=C1c2ccccc2C(=O)c2c1ccc1nc(CCl)[nH]c21`, for which, in experiment [1], the viability at 10 µM was determined as 79%. Besides, the figures for the residual activity in experiment [2], in experiment [3] and in experiment [6] were 94%, 81% and 5%, respectively. Also, the viability at 100 µM in experiment [4] was 26%. Besides, the viability at 1 µM in experiment [5] stood at 80%. The inhibition entry in experiment [7] was “inactive”.
`COc1ccc(OC)c(-c2nc3ccc4c(c3[nH]2)C(=O)c2ccccc2C4=O)c1`: in experiment [1], the viability at 10 µM worked out at 39%. The residual activity in experiment [2] was determined as 77%; in experiment [3], 76%; in experiment [6], 41%. Further, the viability at 100 µM in experiment [4] stood at 13%. Moreover, in experiment [5], the viability at 1 µM is 91%. Besides, the inhibition entry in experiment [7] is “inactive”.
For `CCCCc1nc2ccc3c(c2[nH]1)C(=O)c1ccccc1C3=O`, the viability at 10 µM in experiment [1] amounted to 70%. In addition, the residual activity in experiment [2] was 91%; in experiment [3], 84%; in experiment [6], 36%. For the same compound, the viability at 100 µM in experiment [4] turned out to be 20%. The viability at 1 µM in experiment [5] was 85%. Also, the inhibition entry in experiment [7] is “inactive”.
